According to ChEMBL document CHEMBL1800061 (J Med Chem, 2010):
Calls of active or inactive are those of the source. No cut-off for these calls is given here.

Legend:
MCF7 [1] = assay: Antiproliferative activity against human MCF7 cells after 72 hrs by sulforhodamine B assay; format: functional; settings: MCF7, 72 h
Summary of the method: (§1)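 Cell lines were grown in DMEM with 10% FCS and treated with increasing concentrations for 72 h. Growth was read by sulforhodamine B staining and GI50 was derived. Values are means of at least three replicates with SD.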

PC-3 = assay: Antiproliferative activity against human PC3 cells after 72 hrs by sulforhodamine B assay; format: functional; settings: PC-3, 72 h; summary of the method: as §1
SK-OV-3 = assay: Antiproliferative activity against human SKOV3 cells after 72 hrs by sulforhodamine B assay; format: functional; settings: SK-OV-3, 72 h; summary of the method: as §1
HCT-116 = assay: Cell cycle arrest in human HCT116 cells assessed as concomitant increase in cells at S phase at 1 to 10 umol/L after 24 hrs by propidium iodide staining based flow cytometric analysis; format: functional
Summary of the method: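 HCT116 cells (4×10^5) were allowed to adhere for 24 h, then exposed to 1 or 10 μmol/L compound from DMSO for 24 h. Cells were fixed in 70% ethanol at 4 °C and stained overnight with RNase and propidium iodide. DNA content was read by flow cytometry. Results are from three independent experiments, with unpaired t test against the DMSO control.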

[2] = biological target: G1/S-specific cyclin-D1 (Homo sapiens) (UniProt P24385); assay: Inhibition of cyclin D1-mediated phosphorylation of […] in human HCT116 cells after 4 hrs by immunoblotting analysis; format: cell-based; settings: HCT-116
Summary of the method: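 HCT116 cells grown in DMEM with 10% FCS were plated at 8×10^5 per dish and treated after 24 h with compound in DMSO. Lysis was done 4 h later in RIPA buffer with phosphatase and protease inhibitor cocktails, and protein was quantified by BCA. Whole-cell lysates were immunoblotted for phospho-RB (Ser-780, Ser-795, Ser-801, Ser-807/811, Thr-821) and RNA polymerase II CTD Ser-2.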

MCF7 [3] = assay: Antitumor activity against human MCF7 cells xenografted in nude BALB/c mouse assessed as decrease in tumor volume at 10 mg/kg, ip bid for 14 days relative to control on day 1; format: functional; settings: route intraperitoneal
Summary of the method: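 Randomised nude mice bearing MCF-7 tumours were injected intraperitoneally twice daily with 5 or 10 mg/kg (10 or 20 mg/kg/day) for 14 days. The control group received vehicle. Tumour volume was expressed relative to each animal's own day 1 volume.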

[4] = Metabolic stability in human liver microsomes as compound remaining at 1 uM; format: ADME, Microsome; settings: read-out: Stability
Summary of the method: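 Liver microsomes, test compound at 1 μM with NADP 1 mM, G6P 5 mM and G6PDHase 1 U/mL, in 0.6% methanol and 0.6% acetonitrile. Incubated 0 and 60 min at 37 °C. Reported as percent parent remaining, mean (range), n=2.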

[5] = Bioavailability in mouse at 10 mg/kg, ip; format: ADME, organism-based; settings: in vivo
Summary of the method: (§2)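 Mice given 10 mg/kg by the ip, iv or oral route. Plasma levels were measured at 8 time points, with 3 animals per route for po and iv. Parameters came from a noncompartmental model. AUCINF was extrapolated to infinity, and bioavailability was calculated from AUCINF. The terminal slope used 3 points.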

[6] = AUC (0 to last) in mouse at 10 mg/kg, ip; format: ADME, organism-based; set-up: time 0 - last, dose 10 mg/kg, route intraperitoneal; settings: plasma; summary of the method: as §2
[7] = Volume of distribution at steady state in mouse at 10 mg/kg, iv; format: ADME, organism-based; set-up: dose 10 mg/kg, route intravenous; settings: in vivo, read-out: Vdss
Mus musculus [8] = assay: Inhibition of cyclin-dependent kinase substrate […] phosphorylation in nude BALB/c mouse PBMC at 50 mg/kg, po measured after 24 hrs by immunostaining and flow cytometric analysis; format: functional, organism-based; set-up: dose 50 mg/kg
Summary of the method: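 Female nu/nu-BALB/c athymic nude mice (7 weeks old) given a single oral gavage dose in 28% PEG300/5% dimethylacetamide/10% HPB cyclodextrin in water. PBMC were isolated from cardiac blood after red-cell lysis, then fixed, permeabilized and stained with primary antibodies (1:100, 1 h, RT) and an Alexa Fluor 488 secondary (1:200, 1 h). Read-out was flow cytometry; n=4 (n=3 at 100 mg/kg).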

[9] = biological target: Mitogen-activated protein kinase 14 (Homo sapiens) (UniProt Q16539); assay: Inhibition of p38alpha MAPK assessed as residual enzyme activity at 10 uM
[10] = biological target: Mitogen-activated protein kinase 15 (Homo sapiens) (UniProt Q8TD08); assay: Inhibition of ERK8 assessed as residual enzyme activity at 10 uM
[11] = biological target: Serine/threonine-protein kinase Sgk1 (Homo sapiens) (UniProt O00141); assay: Inhibition of SGK1 assessed as residual enzyme activity at 10 uM
Mus musculus [12] = assay: Toxicity in nude BALB/c mouse assessed as adverse effect on weight at 25 mg/kg/day, po for 14 days; format: organism-based; set-up: route oral; settings: in vivo, 336 h
Summary of the method: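 Female nu/nu-BALB/c nude mice bearing subcutaneous HCT116 flank xenografts (5×10^6 cells), randomized when tumors reached 100–200 mm3. Dosed by oral gavage once daily for 14 days in PEG300/dimethylacetamide/HPB cyclodextrin vehicle. Body weight recorded daily; vehicle n=8, treated n=6.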

Mus musculus [13] = assay: Inhibition of cyclin-dependent kinase substrate […] phosphorylation at Ser2 in nude BALB/c mouse PBMC at 50 to 100 mg/kg, po measured after 6 hrs by immunostaining and flow cytometric analysis; format: organism-based; set-up: dose 50-100 mg/kg, route oral; settings: in vivo
Summary of the method: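 Seven-week-old female nu/nu-BALB/c nude mice got a single oral gavage (vehicle 28% PEG300/5% dimethylacetamide/10% HPB cyclodextrin in water). Blood was taken by cardiac puncture at 6 h or 24 h, red cells were lysed, and PBMC were fixed and permeabilized. Cells were stained with Rb, Rb pThr821, PolII or PolII pSer2 antibodies plus an Alexa488 secondary, then read by flow cytometry; n=4 (n=3 at 100 mg/kg).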

[14] = biological target: Myosin light chain kinase, smooth muscle (Homo sapiens) (UniProt Q15746); assay: Inhibition of Smooth muscle MLCK assessed as residual enzyme activity at 10 uM
[15] = biological target: Serine/threonine-protein kinase BRSK2 (Homo sapiens) (UniProt Q8IWQ3); assay: Inhibition of BRSK2 assessed as residual enzyme activity at 10 uM
[16] = biological target: Dual specificity tyrosine-phosphorylation-regulated kinase 2 (Homo sapiens) (UniProt Q92630); assay: Inhibition of DYRK2 assessed as residual enzyme activity at 10 uM
[17] = biological target: Serine/threonine-protein kinase pim-2 (Homo sapiens) (UniProt Q9P1W9); assay: Inhibition of PIM2 assessed as residual enzyme activity at 10 uM
[18] = biological target: Fibroblast growth factor receptor 1 (Homo sapiens) (UniProt P11362); assay: Inhibition of FGFR1 assessed as residual enzyme activity at 10 uM
[19] = biological target: Tyrosine-protein kinase BTK (Homo sapiens) (UniProt Q06187); assay: Inhibition of BTK assessed as residual enzyme activity at 10 uM
[20] = biological target: Ephrin type-B receptor 3 (Homo sapiens) (UniProt P54753); assay: Inhibition of EPHB3 assessed as residual enzyme activity at 10 uM
[21] = biological target: Casein kinase I isoform alpha (Homo sapiens, UniProt P48729); assay: Inhibition of CK1 at 0.1 uM
[22] = biological target: Mitogen-activated protein kinase 15 (Homo sapiens) (UniProt Q8TD08); assay: Inhibition of ERK8 at 10 umol/L

Sequence of Mitogen-activated protein kinase 15 (Homo sapiens) (Q8TD08 whole entry): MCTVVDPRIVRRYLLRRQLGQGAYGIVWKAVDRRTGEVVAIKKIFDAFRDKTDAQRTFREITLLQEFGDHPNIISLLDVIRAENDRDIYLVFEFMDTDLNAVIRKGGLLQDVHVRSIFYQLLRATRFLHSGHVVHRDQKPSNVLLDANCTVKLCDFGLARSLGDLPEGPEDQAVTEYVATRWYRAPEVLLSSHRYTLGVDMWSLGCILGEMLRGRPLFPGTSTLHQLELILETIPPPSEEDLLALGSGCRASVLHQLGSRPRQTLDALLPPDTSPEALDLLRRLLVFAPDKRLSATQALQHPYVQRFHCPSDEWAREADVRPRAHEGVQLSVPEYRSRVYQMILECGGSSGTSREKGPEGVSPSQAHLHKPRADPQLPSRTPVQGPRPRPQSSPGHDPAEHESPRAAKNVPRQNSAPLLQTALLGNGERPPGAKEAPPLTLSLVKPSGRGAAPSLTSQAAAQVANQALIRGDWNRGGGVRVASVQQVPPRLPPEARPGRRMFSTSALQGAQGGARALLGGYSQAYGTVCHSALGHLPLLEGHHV
Sequence of G1/S-specific cyclin-D1 (Homo sapiens) (P24385 whole entry): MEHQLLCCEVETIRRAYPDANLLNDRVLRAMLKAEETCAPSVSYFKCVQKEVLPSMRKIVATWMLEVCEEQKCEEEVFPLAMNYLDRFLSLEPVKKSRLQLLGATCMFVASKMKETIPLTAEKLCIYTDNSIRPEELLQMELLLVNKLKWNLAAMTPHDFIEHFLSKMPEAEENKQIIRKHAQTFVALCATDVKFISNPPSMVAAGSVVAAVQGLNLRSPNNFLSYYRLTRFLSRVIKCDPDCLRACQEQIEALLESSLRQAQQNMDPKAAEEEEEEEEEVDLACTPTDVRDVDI
Sequence of Fibroblast growth factor receptor 1 (Homo sapiens) (P11362 22-822 limits assumed): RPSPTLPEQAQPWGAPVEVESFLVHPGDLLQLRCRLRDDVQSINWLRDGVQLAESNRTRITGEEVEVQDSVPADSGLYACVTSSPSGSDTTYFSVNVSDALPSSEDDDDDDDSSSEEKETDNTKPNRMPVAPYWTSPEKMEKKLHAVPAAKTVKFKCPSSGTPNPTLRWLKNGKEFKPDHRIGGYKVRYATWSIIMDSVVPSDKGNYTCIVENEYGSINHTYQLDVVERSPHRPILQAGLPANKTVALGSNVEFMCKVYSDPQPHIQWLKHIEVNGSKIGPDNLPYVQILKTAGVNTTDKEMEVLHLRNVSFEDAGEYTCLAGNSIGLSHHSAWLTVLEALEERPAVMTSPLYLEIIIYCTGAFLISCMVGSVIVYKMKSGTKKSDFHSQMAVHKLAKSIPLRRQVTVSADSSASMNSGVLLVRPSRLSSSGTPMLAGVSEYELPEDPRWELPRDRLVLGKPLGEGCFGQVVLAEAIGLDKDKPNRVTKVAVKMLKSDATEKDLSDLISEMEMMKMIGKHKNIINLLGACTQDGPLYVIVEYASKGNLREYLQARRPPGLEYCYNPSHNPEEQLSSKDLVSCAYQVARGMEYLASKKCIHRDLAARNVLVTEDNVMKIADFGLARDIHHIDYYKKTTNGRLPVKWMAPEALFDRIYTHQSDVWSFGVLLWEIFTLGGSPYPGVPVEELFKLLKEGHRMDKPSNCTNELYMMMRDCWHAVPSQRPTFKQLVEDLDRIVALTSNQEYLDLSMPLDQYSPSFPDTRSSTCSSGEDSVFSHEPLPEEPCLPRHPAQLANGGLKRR
Sequence of Ephrin type-B receptor 3 (Homo sapiens) (P54753 whole entry, canonical isoform): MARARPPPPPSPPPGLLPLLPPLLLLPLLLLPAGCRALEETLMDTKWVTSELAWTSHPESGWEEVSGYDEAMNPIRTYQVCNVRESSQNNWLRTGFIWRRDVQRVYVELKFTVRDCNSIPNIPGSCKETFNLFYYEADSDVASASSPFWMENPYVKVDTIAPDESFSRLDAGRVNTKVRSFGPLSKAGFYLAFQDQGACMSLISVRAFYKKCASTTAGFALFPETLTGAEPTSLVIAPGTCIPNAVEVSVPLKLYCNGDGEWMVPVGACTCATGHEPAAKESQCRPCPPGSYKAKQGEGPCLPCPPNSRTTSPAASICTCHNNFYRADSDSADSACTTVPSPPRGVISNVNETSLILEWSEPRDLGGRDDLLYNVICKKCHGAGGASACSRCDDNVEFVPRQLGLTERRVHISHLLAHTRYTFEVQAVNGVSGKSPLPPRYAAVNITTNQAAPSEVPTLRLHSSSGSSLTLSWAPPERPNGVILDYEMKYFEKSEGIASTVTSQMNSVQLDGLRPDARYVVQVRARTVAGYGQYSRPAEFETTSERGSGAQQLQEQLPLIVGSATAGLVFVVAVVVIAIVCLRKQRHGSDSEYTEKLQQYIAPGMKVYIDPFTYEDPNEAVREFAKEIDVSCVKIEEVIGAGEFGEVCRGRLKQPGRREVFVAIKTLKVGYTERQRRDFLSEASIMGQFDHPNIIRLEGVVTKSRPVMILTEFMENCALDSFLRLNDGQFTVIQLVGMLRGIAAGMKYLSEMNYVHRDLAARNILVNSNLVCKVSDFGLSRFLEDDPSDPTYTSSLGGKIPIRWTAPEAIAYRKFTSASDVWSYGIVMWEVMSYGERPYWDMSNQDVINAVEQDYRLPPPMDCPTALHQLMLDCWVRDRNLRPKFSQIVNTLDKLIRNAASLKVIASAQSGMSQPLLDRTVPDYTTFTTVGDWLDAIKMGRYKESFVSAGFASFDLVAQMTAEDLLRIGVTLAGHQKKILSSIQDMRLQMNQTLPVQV
Sequence of Serine/threonine-protein kinase Sgk1 (Homo sapiens) (O00141 whole entry): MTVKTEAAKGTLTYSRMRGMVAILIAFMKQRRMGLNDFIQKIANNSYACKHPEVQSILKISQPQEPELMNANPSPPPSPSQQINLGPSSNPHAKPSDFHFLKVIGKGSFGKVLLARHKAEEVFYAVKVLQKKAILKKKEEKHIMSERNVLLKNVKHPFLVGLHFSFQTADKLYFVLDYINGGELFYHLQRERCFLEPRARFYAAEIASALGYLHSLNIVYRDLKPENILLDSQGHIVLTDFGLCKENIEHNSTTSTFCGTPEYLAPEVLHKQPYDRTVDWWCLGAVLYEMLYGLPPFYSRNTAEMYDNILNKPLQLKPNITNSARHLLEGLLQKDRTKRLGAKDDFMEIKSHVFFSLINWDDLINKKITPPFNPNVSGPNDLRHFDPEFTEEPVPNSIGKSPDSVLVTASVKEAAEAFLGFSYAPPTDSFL
Sequence of Tyrosine-protein kinase BTK (Homo sapiens) (Q06187 whole entry): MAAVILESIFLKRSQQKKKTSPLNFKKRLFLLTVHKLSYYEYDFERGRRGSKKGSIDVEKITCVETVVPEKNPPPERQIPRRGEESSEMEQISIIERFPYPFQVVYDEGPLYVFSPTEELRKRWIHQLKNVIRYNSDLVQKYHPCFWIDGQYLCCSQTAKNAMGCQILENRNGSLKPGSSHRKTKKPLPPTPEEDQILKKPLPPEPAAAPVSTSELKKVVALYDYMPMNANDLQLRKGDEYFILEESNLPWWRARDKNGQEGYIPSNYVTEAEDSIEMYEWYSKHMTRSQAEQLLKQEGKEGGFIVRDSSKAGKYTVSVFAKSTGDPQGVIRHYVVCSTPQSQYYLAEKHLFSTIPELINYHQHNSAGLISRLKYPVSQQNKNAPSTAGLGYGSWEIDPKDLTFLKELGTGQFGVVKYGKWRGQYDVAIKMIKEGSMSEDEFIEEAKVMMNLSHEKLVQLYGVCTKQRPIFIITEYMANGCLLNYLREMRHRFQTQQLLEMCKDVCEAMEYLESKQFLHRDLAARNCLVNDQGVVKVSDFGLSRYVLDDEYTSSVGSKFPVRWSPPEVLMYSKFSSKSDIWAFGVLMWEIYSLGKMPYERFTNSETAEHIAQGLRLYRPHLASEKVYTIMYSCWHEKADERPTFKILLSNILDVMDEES
Sequence of Casein kinase I isoform alpha (P48729 2-337 limits assumed): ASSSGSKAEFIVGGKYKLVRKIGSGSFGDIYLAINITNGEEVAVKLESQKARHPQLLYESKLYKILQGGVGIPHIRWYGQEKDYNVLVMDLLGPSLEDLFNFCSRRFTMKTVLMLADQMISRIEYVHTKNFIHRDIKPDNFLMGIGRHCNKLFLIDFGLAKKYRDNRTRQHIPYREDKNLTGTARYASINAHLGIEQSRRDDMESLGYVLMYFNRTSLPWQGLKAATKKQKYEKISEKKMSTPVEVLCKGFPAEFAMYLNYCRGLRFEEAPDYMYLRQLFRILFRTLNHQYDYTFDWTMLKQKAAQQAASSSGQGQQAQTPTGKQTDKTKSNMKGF
Sequence of Mitogen-activated protein kinase 14 (Homo sapiens) (Q16539 whole entry): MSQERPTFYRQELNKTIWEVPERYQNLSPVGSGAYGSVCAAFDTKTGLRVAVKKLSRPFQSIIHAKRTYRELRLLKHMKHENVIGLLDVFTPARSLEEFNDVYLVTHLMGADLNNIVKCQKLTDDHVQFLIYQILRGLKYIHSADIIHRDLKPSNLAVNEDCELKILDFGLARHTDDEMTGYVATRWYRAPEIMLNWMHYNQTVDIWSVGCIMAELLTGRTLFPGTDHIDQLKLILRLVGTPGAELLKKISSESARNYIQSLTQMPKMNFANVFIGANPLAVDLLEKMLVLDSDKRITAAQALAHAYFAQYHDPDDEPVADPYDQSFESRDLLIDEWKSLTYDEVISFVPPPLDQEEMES
Sequence of Dual specificity tyrosine-phosphorylation-regulated kinase 2 (Homo sapiens) (Q92630 whole entry): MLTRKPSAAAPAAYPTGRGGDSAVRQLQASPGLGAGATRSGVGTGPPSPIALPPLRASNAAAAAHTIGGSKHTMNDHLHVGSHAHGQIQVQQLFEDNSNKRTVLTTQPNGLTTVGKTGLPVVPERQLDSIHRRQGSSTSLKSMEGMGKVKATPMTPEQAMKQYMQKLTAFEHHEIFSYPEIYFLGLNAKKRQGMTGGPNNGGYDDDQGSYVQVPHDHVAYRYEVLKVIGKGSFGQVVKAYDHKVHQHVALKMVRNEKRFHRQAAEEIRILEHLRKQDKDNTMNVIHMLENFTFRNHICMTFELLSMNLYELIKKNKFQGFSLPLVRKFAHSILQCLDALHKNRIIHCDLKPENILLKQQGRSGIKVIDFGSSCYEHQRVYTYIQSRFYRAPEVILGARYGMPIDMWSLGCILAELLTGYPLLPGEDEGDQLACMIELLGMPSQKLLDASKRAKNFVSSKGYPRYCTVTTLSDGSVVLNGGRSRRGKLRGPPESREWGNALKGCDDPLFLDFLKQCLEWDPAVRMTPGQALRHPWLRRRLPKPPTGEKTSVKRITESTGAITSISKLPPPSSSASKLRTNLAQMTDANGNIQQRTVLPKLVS

Q: What does the source list for `CC(C)c1cnn2c(NCc3ccccc3)cc(N[C@@H](CO)[C@H](O)CO)nc12`?
A: GI50 (MCF7 [1]): 300 nM; GI50 (PC-3): 500 nM; GI50 (SK-OV-3): 300 nM; Activity (HCT-116): Active; inhibition [2]: inactive; inhibition in vivo at 10 mg/kg (MCF7 [3]): 40%; remaining at 1 µM [4]: 83%; bioavailability [5]: 73%; AUC(0-t) [6]: 26400 ng·h/mL; Vd [7]: 0.754 L/kg; inhibition (Mus musculus [8]): inactive; Activity [9]: 98%; Activity [10]: 26%; Activity [11]: 92%; Activity (Mus musculus [12]): Non-toxic; inhibition (INH) (Mus musculus [13]): Active; Activity [14]: 101%; Activity [15]: 108%; Activity [16]: 75%; Activity [17]: 94%; Activity [18]: 86%; Activity [19]: 91%; Activity [20]: 72%; inhibition [21]: < 50%; inhibition [22]: 74%
